The source made the active and inactive calls. The calls are words filed in the database; no cut-off is given here.
Legend:
[1] = system: Cavia porcellus; assay: Inhibition of Leukotriene D4 induced bronchoconstriction when compound was administered perorally at a dose of 50 mg/kg in guinea pig; format: functional; settings: route oral
Method in brief: (§1)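 Single-dose screen in guinea pigs, with n animals per group. Significance versus control used a two-tailed Student's t test (p < 0.05), or one-way ANOVA with contrasts based on each treatment's difference from its own control mean.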

[2] = system: Cavia porcellus; assay: Inhibition of ovalbumin-induced bronchoconstriction when compound was administered intraduodenally at a dose of 50 mg/kg in guinea pig; format: functional; settings: route intraduodenal; method in brief: as §1
[3] = system: Cavia porcellus; assay: Inhibition of Leukotriene D4 induced bronchoconstriction in guinea pig by 50 mg/kg i.d.; settings: at 50 mg/kg
[4] = system: Cavia porcellus; assay: Inhibition of ovalbumin-induced bronchoconstriction when compound was administered perorally at a dose of 50 mg/kg in guinea pig; format: functional; settings: route oral; method in brief: as §1
[5] = species: Cavia porcellus; assay: Activity against leukotriene C4-induced contraction of guinea pig trachea, in the presence of glutathione
[6] = system: Cavia porcellus; assay: Inhibitory dose of the intraduodenally administered compound (10 min before giving agonist) that produced a 50% inhibition of ovalbumin induced bronchoconstriction in guinea pigs; format: functional; settings: intraduodenal, read-out: ID50 (the source's name)
Method in brief: (§2)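 Guinea pigs, intraduodenal dosing, with LTD4 or ovalbumin challenge. ID50 is the dose of antagonist giving 50% inhibition of the induced bronchoconstriction.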

[7] = system: Cavia porcellus; assay: Inhibitory dose of the intraduodenally administered compound (10 min before giving agonist) that produced a 50% inhibition of leukotriene D4 induced bronchoconstriction in guinea pigs; format: functional; settings: intraduodenal, read-out: ID50 (the source's name); method in brief: as §2
[8] = system: Rattus norvegicus; assay: Compound at 100 mg/kg was administered intragastrically and tested in a rat carrageenan paw edema assay; format: functional; settings: po, route intragastric
[9] = system: Mus musculus; assay: Compound was administered intragastrically and tested in a mouse ear edema assay; Inactive; format: functional, organism-based
[10] = system: Cavia porcellus; assay: Inhibition of ovalbumin-induced bronchoconstriction when compound was administered perorally at a dose of 25 mg/kg in guinea pig; format: functional; settings: route oral; method in brief: as §1
[11] = Dissociation constant was determined; format: physicochemical
Method in brief: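 Isolated guinea pig trachea pretreated with indomethacin and L-cysteine, then contracted with LTD4. Antagonism of the LTD4-induced contraction was expressed as a pKB value.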

[12] = target: T1, Cyclooxygenase (Rattus norvegicus, UniProt P35355+Q63921); assay: Inhibitory concentration to inhibit Prostaglandin G/H synthase in the rat; format: protein assay
T1 sequence (P35355 whole entry): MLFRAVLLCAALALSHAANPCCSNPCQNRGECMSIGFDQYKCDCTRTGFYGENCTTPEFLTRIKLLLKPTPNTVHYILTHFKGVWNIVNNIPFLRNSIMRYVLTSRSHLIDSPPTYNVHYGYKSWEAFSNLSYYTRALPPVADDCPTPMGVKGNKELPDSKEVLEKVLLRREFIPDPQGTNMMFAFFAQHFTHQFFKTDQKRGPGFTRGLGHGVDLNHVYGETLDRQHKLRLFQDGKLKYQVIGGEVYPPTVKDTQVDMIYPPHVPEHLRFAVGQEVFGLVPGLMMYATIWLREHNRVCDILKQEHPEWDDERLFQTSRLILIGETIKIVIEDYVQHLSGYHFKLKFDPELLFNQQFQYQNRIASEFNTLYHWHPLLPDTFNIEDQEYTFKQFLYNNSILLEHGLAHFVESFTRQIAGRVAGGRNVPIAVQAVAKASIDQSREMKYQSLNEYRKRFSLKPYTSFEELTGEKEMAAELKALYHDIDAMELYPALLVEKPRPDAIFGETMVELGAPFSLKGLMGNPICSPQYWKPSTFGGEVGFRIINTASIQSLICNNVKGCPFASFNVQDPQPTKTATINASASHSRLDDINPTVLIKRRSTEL
T1 sequence (Q63921 whole entry): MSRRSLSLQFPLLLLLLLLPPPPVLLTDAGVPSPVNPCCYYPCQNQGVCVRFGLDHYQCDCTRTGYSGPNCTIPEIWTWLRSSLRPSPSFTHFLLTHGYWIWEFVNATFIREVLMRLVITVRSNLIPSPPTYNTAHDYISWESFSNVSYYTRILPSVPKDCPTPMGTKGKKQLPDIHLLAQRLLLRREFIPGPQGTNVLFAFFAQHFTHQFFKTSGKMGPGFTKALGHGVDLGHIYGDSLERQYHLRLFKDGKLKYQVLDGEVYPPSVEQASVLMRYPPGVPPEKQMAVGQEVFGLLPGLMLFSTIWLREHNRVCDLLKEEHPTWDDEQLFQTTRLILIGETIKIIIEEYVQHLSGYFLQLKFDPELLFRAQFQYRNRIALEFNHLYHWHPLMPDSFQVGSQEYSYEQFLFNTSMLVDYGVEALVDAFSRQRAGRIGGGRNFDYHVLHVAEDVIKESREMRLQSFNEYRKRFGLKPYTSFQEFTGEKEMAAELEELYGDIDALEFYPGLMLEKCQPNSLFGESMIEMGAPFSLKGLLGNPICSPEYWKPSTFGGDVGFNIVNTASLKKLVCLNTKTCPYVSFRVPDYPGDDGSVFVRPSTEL
Method in brief: (§3)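 Rat PMN assay, measuring 5-lipoxygenase and cyclooxygenase activity. IC50 values are in μM.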

[13] = system: Cavia porcellus; assay: Inhibitory dose of the intragastrically administered compound (120 min before giving agonist) that produced a 50% inhibition of ovalbumin induced bronchoconstriction in guinea pigs; format: functional; settings: po, read-out: ID50 (the source's name)
Method in brief: (§4)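 Guinea pigs, awake, dosed intragastrically 120 min before agonist challenge (95 min before anesthetic). The LTD4 challenge was given intravenously; ovalbumin served as antigen. ID50 is the dose giving 50% inhibition of LTD4- or ovalbumin-induced bronchoconstriction.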

[14] = target: T2, Polyunsaturated fatty acid 5-lipoxygenase (Rattus norvegicus, UniProt P12527); assay: Inhibitory concentration to inhibit 5-lipoxygenase in the rat; method in brief: as §3
T2 sequence (P12527 whole entry): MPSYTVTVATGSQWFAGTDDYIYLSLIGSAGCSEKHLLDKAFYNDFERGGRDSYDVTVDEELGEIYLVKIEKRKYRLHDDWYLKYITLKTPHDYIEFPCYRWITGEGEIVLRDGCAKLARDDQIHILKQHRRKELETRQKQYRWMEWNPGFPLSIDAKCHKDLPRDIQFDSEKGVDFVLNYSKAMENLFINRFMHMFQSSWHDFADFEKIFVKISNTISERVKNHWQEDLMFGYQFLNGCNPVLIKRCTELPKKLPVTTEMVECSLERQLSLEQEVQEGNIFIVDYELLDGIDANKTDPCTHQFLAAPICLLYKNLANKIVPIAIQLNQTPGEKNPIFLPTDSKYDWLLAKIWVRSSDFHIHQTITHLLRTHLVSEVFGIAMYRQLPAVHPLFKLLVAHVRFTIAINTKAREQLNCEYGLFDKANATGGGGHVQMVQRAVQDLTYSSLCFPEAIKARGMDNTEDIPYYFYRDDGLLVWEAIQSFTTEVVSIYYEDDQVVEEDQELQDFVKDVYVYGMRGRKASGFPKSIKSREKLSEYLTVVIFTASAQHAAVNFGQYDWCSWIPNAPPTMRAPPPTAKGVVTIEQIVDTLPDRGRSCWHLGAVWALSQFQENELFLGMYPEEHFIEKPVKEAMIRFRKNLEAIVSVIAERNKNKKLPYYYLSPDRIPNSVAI

[15] = system: Cavia porcellus; assay: Inhibitory dose of the intragastrically administered compound (120 min before giving agonist) that produced a 50% inhibition of leukotriene D4 induced bronchoconstriction in guinea pigs; format: functional; settings: po, read-out: ID50 (the source's name); method in brief: as §4
[16] = Binding studies using tritium-labelled leukotriene D4; design: species or system Cavia porcellus
[17] = system: Cavia porcellus; assay: Inhibition of ovalbumin-induced bronchoconstriction when compound was administered intraduodenally at a dose of 10 mg/kg in guinea pig; format: functional; settings: route intraduodenal; method in brief: as §1
[18] = system: Cavia porcellus; assay: Inhibition of Leukotriene D4 induced bronchoconstriction when compound was administered perorally at a dose of 25 mg/kg in guinea pig; format: functional; settings: route oral; method in brief: as §1
[19] = system: Cavia porcellus; assay: Inhibition of Leukotriene D4 induced bronchoconstriction when compound was administered intraduodenally at a dose of 25 mg/kg in guinea pig
[20] = system: Cavia porcellus; assay: Percentage inhibition of Leukotriene D4 when Compound was administered perorally at a dose of 50 mg/kg in guinea pig,; format: functional; settings: route oral; method in brief: as §1

Compound | inhibition [3] [%] | inhibition [19] [%] | inhibition in vivo at 50 mg/kg [2] [%] | further results
O=S(=O)(Nc1cccc(OCc2ccc3ccccc3n2)c1)C(F)(F)F [RITOLUKAST] |  |  |  | Dose [5]: 30 µM; ED50 [6]: 3 mg/kg; ED50 [7]: 0.3 mg/kg; inhibition in vivo at 100 mg/kg [8]: 20%; inhibition [9]: inactive; inhibition in vivo at 25 mg/kg [10]: 69%; pKB [11]: 7.7; IC50 [12]: 3.3 µM; ED50 [13]: 0.6 mg/kg; IC50 [14]: 4.6 µM; ED50 [15]: 0.1 mg/kg; Kd [16]: 0.035 µM; inhibition in vivo at 10 mg/kg [17]: 73%; inhibition in vivo at 25 mg/kg [18]: 100%
O=S(=O)(Nc1cccc(Oc2cccc3cccnc23)c1)C(F)(F)F |  | 50 |  | 
CCS(=O)(=O)Nc1cccc(OCc2nc3ccccc3s2)c1 | 41 |  | 35 | inhibition in vivo at 50 mg/kg [4]: 32%; inhibition in vivo at 50 mg/kg [20]: 13%
CCS(=O)(=O)N(C)c1ccc2ccc(OCc3ccc4ccccc4n3)cc2c1 | 37 |  |  | 
CCCS(=O)(=O)Nc1cccc(OCc2nc3ccccc3s2)c1 | 48 |  | 18 | 
CCCS(=O)(=O)Nc1cccc(OCc2nc3ccccc3n2C)c1 | 37 |  | 31 | inhibition in vivo at 50 mg/kg [1]: 36%; inhibition in vivo at 50 mg/kg [4]: 17%
O=S(=O)(Nc1ccccc1SCc1ccc2ccccc2n1)C(F)(F)F |  | -5 |  | 
CCS(=O)(=O)Nc1cccc(OCc2nc3ccccc3n2C)c1 | 75 |  | 16 | 
CCCCS(=O)(=O)Nc1cccc(OCc2nc3ccccc3s2)c1 | 56 |  | 16 | 

Now from value to compound, other results behind:

inhibition [3] [%] | inhibition [19] [%] | Compound | inhibition in vivo at 50 mg/kg [2] [%] | further results
91 |  | CCS(=O)(=O)Nc1ccc2ccc(OCc3ccc4ccccc4n3)cc2c1 | 20 | inhibition in vivo at 50 mg/kg [1]: 34%; inhibition in vivo at 50 mg/kg [4]: 24%
68 |  | CS(=O)(=O)Nc1ccc2ccc(OCc3ccc4ccccc4n3)cc2c1 |  | 
42 |  | CCS(=O)(=O)Nc1cccc(OCc2ccc3ccccc3c2)c1 |  | 
 | 85 | O=S(=O)(Nc1cccc(SCc2ccc3ccccc3n2)c1)C(F)(F)F |  | inhibition in vivo at 25 mg/kg [10]: 59%; inhibition in vivo at 25 mg/kg [18]: 97%
 | 69 | COC(=O)CS(=O)(=O)Nc1cccc(OCc2ccc3ccccc3n2)c1 |  | 
 | 100 | O=S(=O)(CC(F)(F)F)Nc1cccc(OCc2ccc3ccccc3n2)c1 |  | 
51 |  | CCCCS(=O)(=O)Nc1ccc2ccc(OCc3ccc4ccccc4n3)cc2c1 |  | 
 | 46 | O=S(=O)(Nc1cccc(OCc2ccc3ccccc3n2)c1)c1ccc(C(F)(F)F)cc1 |  | 
 | 13 | O=S(=O)(Nc1cccc(OCc2csc3ccccc23)c1)C(F)(F)F |  | 
 | 11 | CN(C)S(=O)(=O)Nc1cccc(OCc2ccc3ccccc3n2)c1 |  | 
83 |  | CCS(=O)(=O)Nc1cccc(OCc2ccc3ccccc3n2)c1 | 0 | 
